PAFAH1B3 FP inh – PAFAH1B3 enzyme inhibitors, primary screen, biochemical, fluorescence polarization, human; Platelet-activating factor acetylhydrolase IB subunit alpha1 (Homo sapiens), Q15102; recombinant PAFAH1B3, FP-rhodamine probe; inhibition, % at 3.39 µM; 0.28% of 340,000 active; AID 492972, 2010;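 active means inhibition above the screen-wide average of all tested compounds plus 3 SD, cut at about 25% in these data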;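 further: 0% = enzyme with DMSO only and 100% = wells lacking PAFAH1B3 protein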
Target sequence (Q15102 whole entry, looked up): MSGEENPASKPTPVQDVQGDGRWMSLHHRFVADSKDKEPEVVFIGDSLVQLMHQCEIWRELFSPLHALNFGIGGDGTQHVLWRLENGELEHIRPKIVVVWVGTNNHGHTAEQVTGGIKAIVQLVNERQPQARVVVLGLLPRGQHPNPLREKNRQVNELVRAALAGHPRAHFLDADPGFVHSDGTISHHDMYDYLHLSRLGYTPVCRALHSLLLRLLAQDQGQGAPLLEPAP
UCH37 inh – inhibitors of human UCH37 deubiquitinase, primary screen, biochemical, Ub-AMC cleavage, fluorescence | AID 588478, 2011 | Ubiquitin carboxyl-terminal hydrolase isozyme L5 (Homo sapiens), Q9Y5K5 | purified proteasome/UCH37 | inhibition, % (test concentration not listed) | 0.33% of 330,000 active;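 active means mean inhibition over replicate wells above about 20%, limit read from the data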;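 further: 0% = compound-free wells with enzyme and 100% = wells lacking proteasome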
Target sequence (Q9Y5K5 whole entry, looked up): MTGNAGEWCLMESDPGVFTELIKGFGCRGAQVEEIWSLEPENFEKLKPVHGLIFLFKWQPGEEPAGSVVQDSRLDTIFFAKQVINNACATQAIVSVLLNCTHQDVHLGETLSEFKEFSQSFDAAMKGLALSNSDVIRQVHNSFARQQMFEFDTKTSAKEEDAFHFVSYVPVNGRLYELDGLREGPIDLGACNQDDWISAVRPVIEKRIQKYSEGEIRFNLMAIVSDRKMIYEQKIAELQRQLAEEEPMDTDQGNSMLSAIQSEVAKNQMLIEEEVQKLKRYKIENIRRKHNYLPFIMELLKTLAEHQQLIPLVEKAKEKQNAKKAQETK
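Test system – human UCH37 enzyme supplied as purified proteasome complex · Incubation – 30 min preincubation with enzyme, 25 min cleavage at room temperature · Detection – AMC fluorescence from Ub-AMC cleavage, excitation 355 nm, emission 460 nm · Benchmarks – no-proteasome wells (full inhibition) and compound-free wells (no inhibition)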
PAFAH2 FP inh – PAFAH2 enzyme inhibitors, primary screen, biochemical, fluorescence polarization, human; 0.99% of 340,000 active; inhibition, % at 3.39 µM; Platelet-activating factor acetylhydrolase 2, cytoplasmic (Homo sapiens), Q99487; recombinant PAFAH2, FP-rhodamine activity probe;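 active means inhibition above the mean over all tested compounds plus 3 SD, cut at about 30% in these data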;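 further: inhibitors block probe labeling of enzyme so polarization drops; 0% = enzyme with DMSO and 100% = wells lacking PAFAH2 protein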
pPAFAH FP inh – pPAFAH enzyme inhibitors, primary screen, biochemical, fluorescence polarization, human; recombinant pPAFAH, FP-rhodamine probe fluorescence polarization; 1.5% of 330,000 active; inhibition, % at 3.39 µM;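 active means inhibition above the mean inhibition across the screen plus 3 SD, cut at about 25% in these data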;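 further: inhibitors block binding of the rhodamine activity-based probe so polarization drops; 0% = enzyme with DMSO and 100% = wells lacking pPAFAH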
NR3A LBD binder – binders of NR3A ligand-binding domain, primary screen, biophysical, differential scanning fluorimetry, uHTS; Glutamate receptor ionotropic, NMDA 3A (GRIN3A) ligand-binding domain; NR3A LBD differential scanning fluorimetry, Tm shift; 0% = protein alone, 100% = glycine-bound protein; Tm shift relative to glycine control, % at 25 µM; 2.5% of 340,000 active; AID 1259313, 2017;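 active means melting temperature shift of at least 10% of the positive control shift, at one fixed dose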
PAFAH1B2 FP inh – PAFAH1B2 enzyme inhibitors, primary screen, biochemical, fluorescence polarization, human. 1.2% of 340,000 active. recombinant PAFAH1B2, FP-rhodamine activity probe. Platelet-activating factor acetylhydrolase IB subunit alpha2 (Homo sapiens), P68402. inhibition, % at 3.39 µM;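 active means inhibition above the mean of all tested compounds plus 3 SD, cut at about 24% in these data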;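 further: 0% = enzyme with DMSO and 100% = wells lacking PAFAH1B2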
Active calls of the source: *; i = inactive; / = no result given. Sampled rows, rich in hits. Any-hit rate of the full collection: about 4.8%.

SMILES	PAFAH1B3 FP inh	UCH37 inh	PAFAH2 FP inh	pPAFAH FP inh	NR3A LBD binder	PAFAH1B2 FP inh
S=c1[nH]nc(CSCCOc2ccccc2)o1	18.0	4.1	-0.3	9.1	1.1	7.6
O=C(COc1ccccc1)Nc1nc2cc3c(cc2s1)OCO3	-0.9	0.5	4.8	-3.6	13.6*	-0.4
CC(=O)Nc1ccc(S(=O)(=O)N(C)CC(=O)OCC(=O)c2ccc[nH]2)cc1	0.2	0.7	1.2	0.7	-1.0	-0.9
CCN(c1ccccc1)S(=O)(=O)c1ccc(OC)c(NC(=O)Cc2ccc(OC)c(OC)c2)c1	1.1	-0.4	0.9	2.1	-0.2	5.9
O=C1c2ccccc2C(=O)N1CCOc1cccc(Br)c1	1.9	5.7	-0.3	6.4	11.1*	-3.5
O=C(CCl)NCCN1C(=O)S/C(=C\c2cccnc2)C1=O	-1.9	1.3	-1.2	-1.3	-0.1	-7.5
COc1ccc(NC(=O)c2ccc(-c3ccccc3)cc2)cc1NS(=O)(=O)c1ccc(F)cc1	-4.2	0.6	-10.4	13.1	6.4	-13.2
O=C(O)Cc1ccc(-c2ccccc2-c2ccccc2)cc1	4.2	3.1	-7.1	29.0*	-1.7	79.6*
O=C(O)c1ccc(Cl)c(S(=O)(=O)N(Cc2ccccc2)c2ccc(F)cc2)c1	-5.7	1.4	2.0	5.1	1.2	33.0*
CC(C)(C)c1csc(N(CCC#N)CCC#N)n1	6.6	-0.6	-3.4	0.7	14.2*	5.1
C[C@H]1CN([C@@H](C)CO)C(=O)c2cccc(NC(=O)Nc3ccc(C(F)(F)F)cc3)c2O[C@@H]1CN(C)Cc1ccc(Cl)c(Cl)c1	-5.1	1.5	-32.3	-1.2	12.3*	-3.9
CC1=CC2=NC(=O)/C(=C\c3ccc(-c4cccc(Cl)c4)o3)C(=N)N2O1	-6.1	-21.3	-18.9	-0.7	22.2*	-10.0
O=C(CNc1ccc(Cl)cc1)NNC(=S)NCc1ccccc1	1.1	4.1	-4.1	5.3	-6.0	9.1
Cc1cc(C)c(-n2c(O)c(C=NCCN3CCOCC3)c(=O)[nH]c2=O)c(C)c1	3.5	-0.9	-2.6	3.0	-3.1	4.9
Cc1ccc(C=NNC(=O)c2ccc(Br)o2)s1	/	2.0	/	/	/	/
CC1=Nc2ccccc2/C1=C\c1nc(-c2ccc(C(F)(F)F)cc2)oc1O	21.3	7.2	13.3	5.7	26.8*	17.8
O=C(Cn1cc(C(F)(F)F)ccc1=O)NN=Cc1cccc(Cl)c1Cl	/	-1.6	/	/	/	/
CC(=O)Nc1cccc(-c2csc(Nc3cc(C)ccn3)n2)c1	14.0	1.5	2.1	11.1	10.0*	5.2
Cc1cc(-c2nnc(SCC(=O)Nc3nc(-c4ccccc4)cs3)o2)no1	-0.4	3.7	-10.4	30.0*	-1.2	-3.0
Nc1cc(S(=O)(=O)O)cc2ccc(S(=O)(=O)O)cc12	14.8	i	1.5	/	0.5	4.5
Cc1cccc(/C(N)=N/OC(=O)c2ccc(Cl)cc2Cl)c1	-4.8	1.8	-11.8	6.2	-16.4	19.7
CSc1ccccc1OCc1cc(C(=O)N(C)CC2COCCO2)no1 (centres undefined)	2.4	0.4	-1.4	4.2	12.6*	-0.2
COc1ccccc1CNC(=O)COC(=O)c1ccc(C(=O)c2ccccc2)cc1	-7.7	-2.3	-5.7	23.9	2.4	46.9*
CCN(C(=O)COC(=O)C(C)(C)Oc1ccc(Cl)cc1)c1c(N)n(Cc2ccccc2)c(=O)[nH]c1=O	8.5	-0.5	-5.5	/	-0.8	1.0
COc1ccc(C2CC(=O)Oc3c(C(C)C)ccc(C)c32)cc1 (centres undefined)	6.1	1.8	-4.0	2.3	12.7*	-0.9
SMILES	PAFAH1B3 FP inh	UCH37 inh	PAFAH2 FP inh	pPAFAH FP inh	NR3A LBD binder	PAFAH1B2 FP inh
NC(=S)NN=Cc1c(OCc2ccccc2Cl)ccc2ccccc12	/	-1.5	/	/	/	/
O=C(O)c1cccc2c1C(=O)c1ccccc1-2	3.1	1.7	7.5	4.8	0.2	-0.9
CCOc1ccc(S(=O)(=O)NCCC(=O)NCCOc2ccccc2OC)cc1	0.6	4.2	-2.7	-1.9	20.8*	0.9
COc1ccc(C=NN=Cc2ccc(OC)cc2)cc1	/	5.9	/	/	/	/
O=C1c2c(O)ccc(O)c2C(=O)c2c(NCCNCCO)ccc(NCCNCCO)c21	3.5	3.7	0.0	3.9	-1.0	3.5
COCc1cccc(NC(=O)Cc2cccc3ccccc23)c1	1.3	1.7	-0.7	-3.1	0.6	10.2
CCOC(=O)C1CCCN(C(=O)COc2ccc(S(=O)(=O)N(CC)c3ccccc3)cc2)C1 (centres undefined)	7.7	0.5	1.4	33.8*	0.9	-2.2
N#CC1=C(S)N(c2ccccc2)C(c2ccc(-c3ccc(Cl)c(Cl)c3)o2)NC1=O (centres undefined)	-4.3	/	-1.4	34.0*	-2.2	-2.0
N#CCC(=O)NN=C1CCCCC1C1CCCCC1 (centres undefined)	/	2.2	/	/	/	/
COc1ccc(C)c2sc(N(CCN(C)C)C(=O)c3ccc4ccccc4c3)nc12	-2.5	6.1	-4.1	0.6	-1.4	-1.0
O=C1OC(c2ccc(F)cc2)=C/C1=C\c1ccc(O)cc1	11.9	6.6	-6.7	5.5	16.6*	1.7
N=c1n(Cc2ccccc2)c2ccccc2n1CC(O)c1ccco1 (centres undefined)	27.7*	-1.1	45.9*	3.4	-0.2	37.8*
Nn1c(SCC(=O)Nc2ccc3c(c2)OCCO3)nnc1-c1ccncc1	2.4	1.5	0.1	-1.2	17.4*	-5.3
O=C(O)c1ccc(NN=Cc2cccc3cccnc23)cc1	/	11.9	/	/	/	/
Cc1[nH]nc2c1C(c1ccc(Cl)cc1)C(C#N)=C(N)O2 (centres undefined)	8.0	6.5	-3.2	4.0	-2.2	28.4*
CCC(=O)Nc1ccc(/C(C)=N\NC(=O)c2ccc(C)s2)cc1	4.2	/	-1.4	-1.7	21.8*	3.4
COc1ccccc1OCC(=O)NNC(=O)c1cccs1	-0.3	2.5	-1.7	-2.2	-0.2	1.8
NS(=O)(=O)c1ccc(CCNC(=O)C2CCC(CNS(=O)(=O)c3ccc(Br)s3)CC2)cc1 (centres undefined)	1.7	4.2	5.3	4.1	12.8*	4.7
COc1ccc(-c2nn(-c3ccccc3)cc2/C=C/C(=O)N(C)CC(=O)Nc2cccc(F)c2)cc1OC	-38.4	-54.7	-27.0	/	10.8*	-20.0
Cc1cc(-c2ccccc2)c2ccc(NC(=O)C(C)(C)C)nc2n1	14.3	-18.7	-12.7	9.2	-4.0	32.6*
COc1cc2c(cc1NC(=O)CSc1nc3cc(Cl)ccc3s1)oc1ccccc12	2.6	-0.3	-8.3	4.5	32.1*	-0.4
Cc1cc(C)cc(NC(=O)Nc2ccc(NC(=O)c3ccccc3O)cc2)c1	6.0	-1.1	-3.1	9.5	24.9*	3.0
Cc1cc[n+](CC(=O)c2ccc3c(c2)OCCO3)cc1	0.1	24.1*	5.6	1.7	-1.5	-0.4
CCOc1ccc(NS(=O)(=O)c2cc(NC(=O)c3ccc(C)cc3)ccc2Cl)cc1	-68.8	6.7	-64.5	-13.5	14.9*	-23.4
O=C(CSc1nc2ccccc2o1)Nc1nc2ccccc2s1	7.9	3.8	-6.4	0.4	-9.8	3.0
CSc1cccc(NC(=O)/C=C/c2ccc(Cl)cc2)c1	-17.0	0.3	-25.7	-30.6	17.4*	-8.8

Screening data from PubChem BioAssay.
